Measured values: publication PMC2744100 (Journal of medicinal chemistry, 2009)
Like-named read-outs stand apart in the source and are kept apart here.

What was measured:
TCCYP51 [1] = target: T1, TCCYP51 (Trypanosoma cruzi, UniProt Q7Z1V1); experiment: Spectral titration of TCCYP51; format: binding; conditions: ligand-free maximum 417 nm
[2] = system: TC trypomastigotes and amastigotes; experiment: Growth inhibition assay in TC cells; format: cell-based, Trypanosoma cruzi; conditions: for Effect on parasites in cardiomyocytes at 20 μM: 20 μM compound; for Antiparasitic effect in both human forms of TC: pre-treatment of trypomastigotes, 1–50 μM
Outline: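 Trypomastigotes (10^6) pre-exposed 30 min to test compound in DMSO (1–50 μM) or DMSO alone. Then added in triplicate to rat cardiomyocyte monolayers, 10 parasites/cell, for 2 h. Unbound parasites were removed and cultures kept 72 h in DMEM + 10% FBS. T. cruzi per 200 cells and % infection were counted microscopically on Giemsa stain. Mean ± SD; Student t test versus DMSO.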

TC epimastigotes [3] = experiment: TC cellular sterol analysis; format: cell-based, Trypanosoma cruzi; conditions: 50 μM, TLC
TCCYP51 [4] = target: T1, TCCYP51; experiment: ESI-MS analysis of non-covalent interactions in TCCYP51; format: binding; conditions: ESI-mass spectrometry, 20-HCl 100 μM
TCCYP51 [5] = target: T1, TCCYP51; format: biochemical; conditions: reconstituted enzyme reaction
[6] = system: rat cardiomyocyte monolayers; experiment: Effect on cardiomyocyte monolayers in the growth inhibition assay; format: cell-based; conditions: concentrations higher than 10 μM
TCCYP51 [7] = target: T1, TCCYP51; conditions: read-out: Kd of enzyme/substrate complex formation; preferred substrate; cited from earlier work
TC cells = conditions: published values; cited from earlier work
TC epimastigotes [8] = conditions: 1 μM; cited from earlier work

T1 sequence (Q7Z1V1 whole entry): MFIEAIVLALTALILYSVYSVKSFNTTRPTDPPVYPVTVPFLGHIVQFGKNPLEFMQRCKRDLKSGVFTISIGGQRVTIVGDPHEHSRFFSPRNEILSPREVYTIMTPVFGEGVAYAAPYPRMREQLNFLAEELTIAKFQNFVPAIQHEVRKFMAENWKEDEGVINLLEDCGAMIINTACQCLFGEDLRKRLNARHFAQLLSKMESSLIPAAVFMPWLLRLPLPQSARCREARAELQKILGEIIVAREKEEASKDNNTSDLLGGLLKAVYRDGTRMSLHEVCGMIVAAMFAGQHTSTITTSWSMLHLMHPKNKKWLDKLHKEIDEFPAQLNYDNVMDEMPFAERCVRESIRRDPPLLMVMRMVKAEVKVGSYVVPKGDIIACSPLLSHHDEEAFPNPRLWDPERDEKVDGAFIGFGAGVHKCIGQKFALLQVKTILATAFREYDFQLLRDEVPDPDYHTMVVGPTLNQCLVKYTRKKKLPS

CC1CCC(C(=O)NC(Cc2c[nH]c3ccccc23)C(=O)Nc2ccncc2)CC1 (centres unmarked) [Compound 9]
Spectral Response in TCCYP51, Soret band maximum (TCCYP51 [1]): 422 nm | Effect on parasites in cardiomyocytes at 20 μM ([2]; 72 h): practically eliminated from cardiomyocytes | Antiparasitic effect in both human forms of TC [2]: clear dose-dependent antiparasitic effect

COc1ccc2c(c1)c(CC(=O)NCCc1cccnc1)c(C)n2C(=O)c1ccc(Cl)cc1 [Compound 20]
Spectral Response in TCCYP51, Soret band maximum (TCCYP51 [1]): 422 nm | Effect on parasites in cardiomyocytes at 20 μM ([2]; 72 h): practically eliminated from cardiomyocytes | ED50 (growth inhibition) ([2]; TC amastigotes in cardiomyocytes, 72 h): < 1 µM | Antiparasitic effect in both human forms of TC [2]: clear dose-dependent antiparasitic effect | Effect on TC cellular sterol composition (TC epimastigotes [3]): very similar effect on cellular sterol composition | Binding stoichiometry to TCCYP51 (TCCYP51 [4]): simultaneous binding of two inhibitor molecules to the enzyme

COc1ccc2c(c1)c(CC(=O)Nc1ncccn1)c(C)n2C(=O)c1ccc(Cl)cc1 [Compound 17]
Spectral Response in TCCYP51, Soret band maximum (TCCYP51 [1]): 417 nm

O=C(Nc1ccncc1)C1c2ccccc2Oc2ccccc21 [Compound 7]
Spectral Response in TCCYP51, Soret band maximum (TCCYP51 [1]): 422 nm

COc1ccc2c(c1)c(CC(=O)Nc1cccnc1)c(C)n2C(=O)c1ccc(Cl)cc1 [Compound 12]
Spectral Response in TCCYP51, Soret band maximum (TCCYP51 [1]): 422 nm

COc1ccc2c(c1)c(CC(=O)NCc1ccc(Cl)nc1)c(C)n2C(=O)c1ccc(Cl)cc1 [Compound 18]
Spectral Response in TCCYP51, Soret band maximum (TCCYP51 [1]): 420 nm | Effect on parasites in cardiomyocytes at 20 μM ([2]; 72 h): practically eliminated from cardiomyocytes | Antiparasitic effect in both human forms of TC [2]: clear dose-dependent antiparasitic effect

COc1ccc2c(c1)c(CC(=O)NCc1ccc(C(F)(F)F)nc1)c(C)n2C(=O)c1ccc(Cl)cc1 [Compound 19]
Spectral Response in TCCYP51, Soret band maximum (TCCYP51 [1]): 420 nm

CCC(C(=O)Nc1ccncc1)c1ccccc1 (centres unmarked) [Compound 5, 2-phenyl-N-pyridin-4-ylbutanamide]
Spectral Response in TCCYP51, Soret band maximum (TCCYP51 [1]): 422 nm

COc1ccc2c(c1)c(CC(=O)NCc1ccccn1)c(C)n2C(=O)c1ccc(Cl)cc1 [Compound 13]
Spectral Response in TCCYP51, Soret band maximum (TCCYP51 [1]): 418 nm | Effect on parasites in cardiomyocytes at 20 μM ([2]; 72 h): practically eliminated from cardiomyocytes | Antiparasitic effect in both human forms of TC [2]: clear dose-dependent antiparasitic effect

COc1ccc2c(c1)c(CC(=O)NCCc1cccc(Cl)c1)c(C)n2C(=O)c1ccc(Cl)cc1 [Compound 21]
Spectral Response in TCCYP51, Soret band maximum (TCCYP51 [1]): 419 nm | Character of TCCYP51 inhibition (reversibility) (TCCYP51 [5]): functionally irreversible | Effect on cardiomyocyte monolayers [6]: release cardiomyocyte monolayers at higher concentrations

COc1ccc2c(c1)c(CC(=O)NCC(C)c1ccccc1)c(C)n2C(=O)c1ccc(Cl)cc1 (centres unmarked) [Compound 22]
Spectral Response in TCCYP51, Soret band maximum (TCCYP51 [1]): 419 nm | Character of TCCYP51 inhibition (reversibility) (TCCYP51 [5]): functionally irreversible | Effect on cardiomyocyte monolayers [6]: release cardiomyocyte monolayers at higher concentrations

C=C(CC[C@@H](C)[C@H]1CC[C@@]2(C)C3=C(CC[C@]12C)[C@@]1(C)CC[C@H](O)C(C)(C)[C@@H]1CC3)C(C)C [24-methylenedihydrolanosterol]
Kd (TCCYP51 [7]): ~1 µM

O=C(Cn1ccnc1[N+](=O)[O-])NCc1ccccc1 [benznidazole]
ED50 in TC cells (TC cells): 25 to 50 µM

COc1ccc2c(c1)c(CC(=O)NCc1ccncc1)c(C)n2C(=O)c1ccc(Cl)cc1 [Compound 14]
Spectral Response in TCCYP51, Soret band maximum (TCCYP51 [1]): 422 nm

COc1ccc2c(c1)c(CC(=O)NC(C)c1ccncc1)c(C)n2C(=O)c1ccc(Cl)cc1 (centres unmarked) [Compound 15]
Spectral Response in TCCYP51, Soret band maximum (TCCYP51 [1]): 422 nm

COc1ccc2c(c1)c(CC(=O)Nc1ccccn1)c(C)n2C(=O)c1ccc(Cl)cc1 [Compound 16]
Spectral Response in TCCYP51, Soret band maximum (TCCYP51 [1]): 416 nm

O=C(NC(Cn1ccnc1)c1ccc(Cl)cc1Cl)c1ccc(-c2nnc(-c3ccccc3)o2)cc1 (centres unmarked) [SDZ-284629, N-(1-(2,4-dichlorophenyl)-2-(1H-imidazol-1-yl)ethyl)-4-(5-phenyl-1,3,4-oxadiazol-2-yl)benzamide]
Effect on TC cellular sterol composition (TC epimastigotes [8]): the pathway practically stops at the stage of the C14-methylated sterol precursors
